Experimental data gathered from unrelated publications.
Each line is one published result; the experiments were not run side by side.
Target: 5'-AMP-activated protein kinase catalytic subunit alpha-1 (PRKAA1, Homo sapiens, UniProt Q13131)
Technique: competition with immobilised ligand

The remaining binding of `CS(=O)(=O)c1cc(C2(NC(=O)c3cncc4c3cnn4-c3ccc(F)cc3)CC2)ccn1` is reported as 99% (cell-free assay; 1 µM).
`COc1cnc(Nc2cccc(S(N)(=O)=O)c2)nc1N1CCN(c2ccccc2)C(=O)C1` gave a remaining binding of 100% (binding; 1 µM).
`O=C(c1ccc(Nc2ncc(Cl)c(-c3cc4ccccc4s3)n2)cc1)N1CCC(N2CCCC2)CC1` has a remaining binding of 5.7% (binding; 1 µM).
`NS(=O)(=O)c1cc(NC(=O)C2(c3ccccc3Cl)CC2)ccc1Oc1cccc(Cl)c1` has a remaining binding of 80% (cell-free assay; 1 µM).
`O=C(c1ccc(Nc2nccc(-c3cc4ccccc4s3)n2)cc1)N1CCC(N2CCCC2)CC1` has a remaining binding of 36% (binding; 1 µM).
`Cc1c(NC(=O)c2cc(C(N)=O)nc3cc(F)ccc23)c(C(F)(F)F)nn1Cc1ccc(C(C)(C)C)cc1` gave a remaining binding of 100% (cell-free assay; 1 µM).
For `O=C(Nc1c[nH]nc1C(=O)NC1CCNCC1)c1cc(F)cc(F)c1`, the remaining binding was 100% (binding; 1 µM).
The remaining binding of `CN(C)c1nccc(-c2cnc3ncccn23)n1` is reported as 100% (binding; 1 µM).
The remaining binding of `CN(C)C(=O)Cn1cc(-c2nc(C3(c4ccc(-c5cnc(N)nc5)cc4)CC3)no2)cn1` is reported as 98% (cell-free assay; 1 µM).
For `COc1ccnn2ncc(-c3ccnc(N(C)C)n3)c12`, the remaining binding was 97% (binding; 1 µM).
The remaining binding of `O=C(NCCCN1CCOCC1)c1ccc(Nc2ncc(Cl)c(-c3ccc(Cl)s3)n2)cc1` is reported as 15% (binding; 1 µM).
With `CNCc1ccccc1-c1csc([C@@H](C)Nc2nc(C)nc3cc(OC)c(OC)cc23)c1` the remaining binding was 100% (cell-free assay; 1 µM).
`F[C@@H]1CCN(c2nccc(-c3cnn4ncccc34)n2)C1` gave a remaining binding of 85% (binding; 1 µM).
`CNC(=O)[C@@H]1CC[C@@H](n2c(-c3ccc4cnccc4c3)nc3ccc(C(=O)NCc4cccc(C(N)=O)c4)cc32)C1` has a remaining binding of 84% (binding; 1 µM).
The remaining binding of `FC(F)(F)Oc1cccc(-c2cnc3ccc(-c4ccncc4)nn23)c1` is reported as 96% (cell-free assay; 5 µM).
`N[C@@H]1CCN(c2nccc(-c3cnn4ncccc34)n2)C1` gave a remaining binding of 95% (binding; 1 µM).
`Nc1ncc2c(n1)-c1c([nH]c3ccc(C#CC4CC4)cc13)CCCC2` has a remaining binding of 97% (binding; 1 µM).
`C[C@@H]1CCN(c2nccc(-c3cnn4ncccc34)n2)C1` has a remaining binding of 99% (binding; 1 µM).
The remaining binding of `C=CC(=O)N1CCC(C(=O)NCC(=O)N2CCN(c3nc(-c4cnc(N)nc4C(F)F)nc(N4CCOCC4)n3)CC2)CC1` is reported as 97% (binding; 1 µM).
With `c1cnn2ncc(-c3ccnc(N4CCC45COC5)n3)c2c1` the remaining binding was 92% (binding; 1 µM).
`O=C(Nc1cnc(Oc2ccc(F)cc2)nc1)N1CCc2ncccc2[C@@H]1c1ccc(F)cc1` gave a remaining binding of 88% (cell-free assay; 1 µM).
